Columns and labels:
Type in all cases: functional
[1] = system: UO-31; assay: Anticancer activity against human UO31 cells after 48 hrs by sulforhodamine B assay; conditions: UO-31, 48 h
Method in brief: (§1)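 NCI 60-cell-line panel; cells grown in RPMI 1640 with 5% FBS and 2 mM L-glutamine, plated at 5000–40,000 cells/well and preincubated 24 h at 37 °C, 5% CO2. Compounds came from DMSO stocks diluted in medium with gentamicin and were tested at five final concentrations, 10^-4 to 10^-8 M, for 48 h. Cells were fixed with TCA, stained with SRB and read at 515 nm. GI50, TGI and LC50 were derived as log molar values.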

[2] = system: MDA-N; assay: Anticancer activity against human MDA-N cells after 48 hrs by sulforhodamine B assay
Method in brief: (§2)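 NCI 60-cell-line screen. Cells grown in RPMI 1640 with 5% FBS and 2 mM L-glutamine, plated at 5000–40,000 cells/well, and preincubated 24 h at 37 °C under 5% CO2. Compounds were taken from DMSO stocks and tested at five final concentrations, 10^-4 to 10^-8 M, for 48 h. Cells were TCA-fixed, stained with 0.4% SRB, and read at 515 nm. GI50, TGI and LC50 were derived as log molar values.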

[3] = system: SF-539; assay: Anticancer activity against human SF539 cells after 48 hrs by sulforhodamine B assay; conditions: SF-539, 48 h; method in brief: as §2
[4] = system: SW-620; assay: Anticancer activity against human SW620 cells after 48 hrs by sulforhodamine B assay; conditions: SW-620, 48 h; method in brief: as §1
[5] = system: MOLT-4; assay: Anticancer activity against human MOLT4 cells after 48 hrs by sulforhodamine B assay; conditions: MOLT-4, 48 h; method in brief: as §2
[6] = system: MDA-MB-435; assay: Anticancer activity against human MDA-MB-435 cells after 48 hrs by sulforhodamine B assay; conditions: MDA-MB-435, 48 h; method in brief: as §2
[7] = system: A498; assay: Anticancer activity against human A498 cells after 48 hrs by sulforhodamine B assay; conditions: A498, 48 h; method in brief: as §2
[8] = system: RXF 393; assay: Anticancer activity against human RXF393 cells after 48 hrs by sulforhodamine B assay; conditions: RXF 393, 48 h; method in brief: as §2
[9] = system: M14; assay: Anticancer activity against human M14 cells after 48 hrs by sulforhodamine B assay; conditions: M14, 48 h; method in brief: as §2
[10] = system: HOP-62; assay: Anticancer activity against human HOP62 cells after 48 hrs by sulforhodamine B assay; conditions: HOP-62, 48 h; method in brief: as §2
[11] = system: HCT-15; assay: Anticancer activity against human HCT15 cells after 48 hrs by sulforhodamine B assay; conditions: HCT-15, 48 h; method in brief: as §2
[12] = system: K562; assay: Anticancer activity against human K562 cells after 48 hrs by sulforhodamine B assay; conditions: K562, 48 h; method in brief: as §2
[13] = system: A549; assay: Anticancer activity against human A549 cells after 48 hrs by sulforhodamine B assay; conditions: A549, 48 h; method in brief: as §2
[14] = system: SK-MEL-5; assay: Anticancer activity against human SK-MEL-5 cells after 48 hrs by sulforhodamine B assay; conditions: SK-MEL-5, 48 h; method in brief: as §2
[15] = system: HCT-116; assay: Anticancer activity against human HCT116 cells after 48 hrs by sulforhodamine B assay; conditions: HCT-116, 48 h; method in brief: as §2
[16] = system: OVCAR-4; assay: Anticancer activity against human OVCAR4 cells after 48 hrs by sulforhodamine B assay; conditions: OVCAR-4, 48 h; method in brief: as §2
[17] = system: COLO 205; assay: Anticancer activity against human COLO205 cells after 48 hrs by sulforhodamine B assay; conditions: COLO 205, 48 h; method in brief: as §2
[18] = system: DU-145; assay: Anticancer activity against human DU145 cells after 48 hrs by sulforhodamine B assay; conditions: DU-145, 48 h; method in brief: as §2
[19] = system: SN12C; assay: Anticancer activity against human SN12C cells after 48 hrs by sulforhodamine B assay; method in brief: as §1
[20] = system: NCI-H522; assay: Anticancer activity against human NCI-H522 cells after 48 hrs by sulforhodamine B assay; conditions: NCI-H522, 48 h; method in brief: as §2
[21] = system: SNB-75; assay: Anticancer activity against human SNB75 cells after 48 hrs by sulforhodamine B assay; conditions: SNB-75, 48 h; method in brief: as §1
[22] = system: NCI/ADR-RES; assay: Anticancer activity against human NCI/ADR-RES cells after 48 hrs by sulforhodamine B assay; method in brief: as §2
[23] = system: IGROV-1; assay: Anticancer activity against human IGROV1 cells after 48 hrs by sulforhodamine B assay; conditions: IGROV-1, 48 h; method in brief: as §2
[24] = system: OVCAR-5; assay: Anticancer activity against human OVCAR5 cells after 48 hrs by sulforhodamine B assay; conditions: OVCAR-5, 48 h; method in brief: as §2
[25] = system: KM12; assay: Anticancer activity against human KM12 cells after 48 hrs by sulforhodamine B assay; conditions: KM12, 48 h; method in brief: as §2
[26] = system: UACC-62; assay: Anticancer activity against human UACC62 cells after 48 hrs by sulforhodamine B assay; conditions: UACC-62, 48 h; method in brief: as §1
[27] = system: MCF7; assay: Anticancer activity against human MCF7 cells after 48 hrs by sulforhodamine B assay; conditions: MCF7, 48 h; method in brief: as §2
[28] = system: Malme-3M; assay: Anticancer activity against human MALME-3M cells after 48 hrs by sulforhodamine B assay; method in brief: as §2
[29] = system: CAKI-1; assay: Anticancer activity against human Caki1 cells after 48 hrs by sulforhodamine B assay; conditions: CAKI-1, 48 h; method in brief: as §2
[30] = system: PC-3; assay: Anticancer activity against human PC3 cells after 48 hrs by sulforhodamine B assay; conditions: PC-3, 48 h; method in brief: as §2
[31] = system: UACC-257; assay: Anticancer activity against human UACC257 cells after 48 hrs by sulforhodamine B assay; conditions: UACC-257, 48 h; method in brief: as §1
[32] = system: OVCAR-8; assay: Anticancer activity against human OVCAR8 cells after 48 hrs by sulforhodamine B assay; conditions: OVCAR-8, 48 h; method in brief: as §2
[33] = system: HT-29; assay: Anticancer activity against human HT-29 cells after 48 hrs by sulforhodamine B assay; conditions: HT-29, 48 h; method in brief: as §2
[34] = system: NCI-H460; assay: Anticancer activity against human NCI-H460 cells after 48 hrs by sulforhodamine B assay; conditions: NCI-H460, 48 h; method in brief: as §2
[35] = system: SK-MEL-28; assay: Anticancer activity against human SK-MEL-28 cells after 48 hrs by sulforhodamine B assay; conditions: SK-MEL-28, 48 h; method in brief: as §2
[36] = system: NCI-H226; assay: Anticancer activity against human NCI-H226 cells after 48 hrs by sulforhodamine B assay; conditions: NCI-H226, 48 h; method in brief: as §2
[37] = system: MDA-MB-231; assay: Anticancer activity against human MDA-MB-231 cells after 48 hrs by sulforhodamine B assay; conditions: MDA-MB-231, 48 h; method in brief: as §2
[38] = system: EKVX; assay: Anticancer activity against human EKVX cells after 48 hrs by sulforhodamine B assay; method in brief: as §2
[39] = system: T47D; assay: Anticancer activity against human T47D cells after 48 hrs by sulforhodamine B assay; method in brief: as §1
[40] = system: U-251; assay: Anticancer activity against human U251 cells after 48 hrs by sulforhodamine B assay; conditions: U-251, 48 h; method in brief: as §1
[41] = system: SR; assay: Anticancer activity against human SR cells after 48 hrs by sulforhodamine B assay; method in brief: as §1
[42] = system: OVCAR-3; assay: Anticancer activity against human OVCAR-3 cells after 48 hrs by sulforhodamine B assay; conditions: OVCAR-3, 48 h; method in brief: as §2
[43] = system: SF-268; assay: Anticancer activity against human SF268 cells after 48 hrs by sulforhodamine B assay; conditions: SF-268, 48 h; method in brief: as §2
[44] = Anticancer activity against human Hs 578T cells after 48 hrs by sulforhodamine B assay; method in brief: as §2

SMILES: CCC(NC(=O)Nc1nccs1)(C(F)(F)F)C(F)(F)F
- GI50 [1]: 95.5 µM
- GI50 [2]: 60.3 µM
- GI50 [3]: > 100 µM
- GI50 [4]: 83.2 µM
- GI50 [5]: 30.9 µM
- GI50 [6]: 61.7 µM
- GI50 [7]: 46.8 µM
- GI50 [8]: 83.2 µM
- GI50 [9]: 38 µM
- GI50 [10]: > 100 µM
- GI50 [11]: 53.7 µM
- GI50 [12]: 34.7 µM
- GI50 [13]: 44.7 µM
- GI50 [14]: 33.9 µM
- GI50 [15]: 46.8 µM
- GI50 [16]: 83.2 µM
- GI50 [17]: 74.1 µM
- GI50 [18]: 69.2 µM
- GI50 [19]: 55 µM
- GI50 [20]: 38 µM
- GI50 [21]: 19.5 µM
- GI50 [22]: 29.5 µM
- GI50 [23]: > 100 µM
- GI50 [24]: > 100 µM
- GI50 [25]: 46.8 µM
- GI50 [26]: 40.7 µM
- GI50 [27]: 42.7 µM
- GI50 [28]: 58.9 µM
- GI50 [29]: 83.2 µM
- GI50 [30]: 0.0794 µM
- GI50 [31]: 32.4 µM
- GI50 [32]: 53.7 µM
- GI50 [33]: 41.7 µM
- GI50 [34]: 38.9 µM
- GI50 [35]: 72.4 µM
- GI50 [36]: 70.8 µM
- GI50 [37]: 85.1 µM
- GI50 [38]: 35.5 µM
- GI50 [39]: 38.9 µM
- GI50 [40]: 40.7 µM
- GI50 [41]: 30.2 µM
- GI50 [42]: 61.7 µM
- GI50 [43]: 60.3 µM
- GI50 [44]: 52.5 µM

SMILES: CC(NC(=O)Nc1nc2ccccc2s1)(C(F)(F)F)C(F)(F)F
- GI50 [1]: 2.19 µM
- GI50 [2]: 97.7 µM
- GI50 [3]: 24.5 µM
- GI50 [4]: 45.7 µM
- GI50 [5]: 18.2 µM
- GI50 [6]: 41.7 µM
- GI50 [7]: > 100 µM
- GI50 [8]: 64.6 µM
- GI50 [9]: 37.2 µM
- GI50 [10]: 31.6 µM
- GI50 [11]: > 100 µM
- GI50 [12]: 17 µM
- GI50 [13]: 16.2 µM
- GI50 [14]: 49 µM
- GI50 [15]: 41.7 µM
- GI50 [16]: 21.9 µM
- GI50 [17]: 38 µM
- GI50 [18]: 91.2 µM
- GI50 [19]: 25.7 µM
- GI50 [20]: 24.5 µM
- GI50 [21]: 7.59 µM
- GI50 [22]: > 100 µM
- GI50 [23]: 41.7 µM
- GI50 [24]: 81.3 µM
- GI50 [25]: 46.8 µM
- GI50 [26]: > 100 µM
- GI50 [27]: 38 µM
- GI50 [28]: 15.1 µM
- GI50 [29]: 38.9 µM
- GI50 [30]: 34.7 µM
- GI50 [31]: 51.3 µM
- GI50 [32]: 52.5 µM
- GI50 [33]: 19.5 µM
- GI50 [34]: 24.5 µM
- GI50 [35]: 72.4 µM
- GI50 [36]: 38.9 µM
- GI50 [37]: 34.7 µM
- GI50 [38]: 74.1 µM
- GI50 [39]: 38 µM
- GI50 [40]: 33.9 µM
- GI50 [41]: 3.63 µM
- GI50 [43]: 29.5 µM
- GI50 [44]: 18.6 µM

From ChEMBL document CHEMBL1155222, “Synthesis and anticancer activity of N-bis(trifluoromethyl)alkyl-N'-thiazolyl and N-bis(trifluoromethyl)alkyl-N'-benzothiazolyl ureas” (2009)
